Measured values collected from several papers.
Protocols differ between the studies behind these lines.
Target: Misshapen-like kinase 1 (MINK1, Homo sapiens, UniProt Q8N4C8)

SMILES	assay	setting	remaining binding
O=C(Nc1cccnn1)N1CC(C/C=C/c2cncc(Oc3ccc(C(F)(F)F)cn3)n2)C1	cell-free assay, competition with immobilised ligand	1 µM	100%
C=CC(=O)N1CCC(C(=O)NCC(=O)N2CCN(c3nc(-c4cnc(N)nc4C(F)F)nc(N4CCOCC4)n3)CC2)CC1	binding, competition with immobilised ligand	1 µM	99%
CNCc1ccccc1-c1csc([C@H](C)Nc2nc(C)nc3cc(OC)c(OC)cc23)c1	cell-free assay, competition with immobilised ligand	1 µM	88%
N[C@@H]1CCN(c2nccc(-c3cnn4ncccc34)n2)C1	binding	1 µM	96%
O=C(Nc1cnc(Oc2ccc(F)cc2)nc1)N1CCc2ncccc2[C@@H]1c1ccc(F)cc1	cell-free assay, competition with immobilised ligand	1 µM	100%
CN(c1nccc(-c2cnn3ncccc23)n1)C1CC1	binding	1 µM	100%
COc1cnc(Nc2cccc(S(N)(=O)=O)c2)nc1N1CCN(c2ccccc2)CC1	binding, competition with immobilised ligand	1 µM	76%
FC(F)(F)c1ccc2c(c1)nc(-c1cccnc1)n2C1CC1	cell-free assay, competition with immobilised ligand	1 µM	100%
C[C@H]1CCN(c2nccc(-c3cnn4ncccc34)n2)C1	binding	1 µM	71%
O=C(NCC1CCOCC1)c1n[nH]cc1NC(=O)c1c(F)cccc1F	binding, competition with immobilised ligand	1 µM	77%
COc1ncc2cc3ccccc3nc2c1C#N	cell-free assay, competition with immobilised ligand	5 µM	99%
CN(C)c1nccc(-c2cnc3ncccn23)n1	binding	1 µM	82%
N#Cc1ccc(Nc2ccc3[nH]c(=O)[nH]c3c2)c(Cl)c1	cell-free assay, competition with immobilised ligand	1 µM	91%
O=C(c1ccc(Nc2ncc(Cl)c(-c3ccc(Cl)s3)n2)cc1)N1CCC(N2CCCC2)CC1	binding, competition with immobilised ligand	1 µM	17%
CNC(=O)[C@@H]1CC[C@@H](n2c(-c3ccc4cnccc4c3)nc3ccc(C(=O)NCc4cccc(C(N)=O)c4)cc32)C1	binding, competition with immobilised ligand	1 µM	94%
C[C@H](c1cccc(C#N)c1)n1cc(Cl)cc(C(N)=O)c1=N	cell-free assay, competition with immobilised ligand	1 µM	88%
COc1ccnn2ncc(-c3ccnc(N(C)C)n3)c12	binding	1 µM	81%
O=C(NC[C@@H]1[C@H]2CN(C(=O)OCc3cc(C(F)(F)F)cc(C(F)(F)F)c3)C[C@@H]12)c1ccc2[nH]nnc2c1	cell-free assay, competition with immobilised ligand	1 µM	72%
O=C(c1ccc(Nc2ncc(Cl)c(-c3cc4ccccc4s3)n2)cc1)N1CCC(N2CCCC2)CC1	binding, competition with immobilised ligand	1 µM	42%
CN(C)c1ncc(F)c(-c2cnn3ncccc23)n1	binding	1 µM	80%
O=C(NCCCN1CCOCC1)c1ccc(Nc2ncc(Cl)c(-c3ccc(Cl)s3)n2)cc1	binding, competition with immobilised ligand	1 µM	20%
Cc1cnn2ncc(-c3ccnc(N(C)C)n3)c2c1	binding	1 µM	92%
